Reference: ChEMBL document CHEMBL4765319, “Identification of a new series of flavopiridol-like structures as kinase inhibitors with high cytotoxic potency” (Eur J Med Chem, 2020)
Calls of active or inactive are those of the source. No cut-off for these calls is given here.

Key:
[1] = biological target: T1, Cyclin-dependent kinase 5/CDK5 activator 1 (Homo sapiens) (UniProt Q00535+Q15078); experiment: Inhibition of human CDK5/p25 assessed as residual activity at 10 uM in presence of ATP by ADP-glo luminescent assay relative to control; format: protein-complex assay
Summary of the method: (§1)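 Human kinases assayed by ADP-Glo luminescence with 10 μM ATP, compound at 10 or 1 μM. Activity is expressed as % of maximal activity relative to a DMSO control, mean n = 2.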

[2] = tested on: SK-OV-3; experiment: Antiproliferative activity against human SKOV3 cells assessed as reduction in cell viability incubated for 72 hrs by CellTiter-Blue fluorescence assay; conditions: SK-OV-3, 72 h
[3] = species: Sus scrofa; experiment: Inhibition of porcine CK1delta/epsilon assessed as residual activity at 10 uM in presence of ATP by ADP-glo luminescent assay relative to control
[4] = biological target: Glycogen synthase kinase-3 alpha (Homo sapiens, UniProt P49840); experiment: Inhibition of human GSK3alpha by ADP-Glo assay
[5] = biological target: Cyclin-dependent kinase 5/CDK5 activator 1 (Homo sapiens, UniProt Q00535); experiment: Inhibition of human CDK5/p25 in presence of ATP by ADP-glo luminescent assay; format: protein-complex assay
Summary of the method: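 Human kinases tested over roughly 0.0003–10 μM by ADP-Glo luminescence with 10 μM ATP, in duplicate. IC50 is taken from dose-response curves.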

[6] = tested on: K562; experiment: Cell cycle arrest in human K562 cells assessed as accumulation at S phase at 50 nM after 24 hrs by propidium iodide staining-based flow cytometric analysis (reference value: […]); format: functional
[7] = biological target: T1, Cyclin-dependent kinase 5/CDK5 activator 1 (Homo sapiens); experiment: Inhibition of human CDK5/p25 assessed as residual activity at 1 uM in presence of ATP by ADP-glo luminescent assay relative to control; format: protein-complex assay; summary of the method: as §1
[8] = biological target: T2, CDK9/cyclin T1 (Homo sapiens) (UniProt O60563+P50750); experiment: Inhibition of human CDK9/cyclin T assessed as residual activity at 1 uM in presence of ATP by ADP-glo luminescent assay relative to control; format: protein-complex assay; summary of the method: as §1
[9] = tested on: HCT-116; experiment: Cell cycle arrest in human HCT-116 cells assessed as accumulation at G0/G1 phase at 500 nM after 24 hrs by propidium iodide staining-based flow cytometric analysis (reference value: 20.9 %); format: functional
[10] = tested on: K562; experiment: Cell cycle arrest in human K562 cells assessed as accumulation at S phase at 100 nM after 24 hrs by propidium iodide staining-based flow cytometric analysis (reference value: […]); format: functional
[11] = species: Sus scrofa; experiment: Inhibition of porcine CK1delta/epsilon assessed as residual activity at 1 uM in presence of ATP by ADP-glo luminescent assay relative to control
[12] = tested on: HCT-116; experiment: Cell cycle arrest in human HCT-116 cells assessed as accumulation at G2/M phase at 500 nM after 24 hrs by propidium iodide staining-based flow cytometric analysis (reference value: 31.5 %); format: functional
[13] = tested on: HCT-116; experiment: Cell cycle arrest in human HCT-116 cells assessed as accumulation at G2/M phase at 200 nM after 24 hrs by propidium iodide staining-based flow cytometric analysis (reference value: 31.5 %); format: functional
[14] = tested on: HCT-116; experiment: Cell cycle arrest in human HCT-116 cells assessed as increase in accumulation at G2/M phase after 24 hrs by propidium iodide staining-based flow cytometric analysis; format: functional; conditions: dose 100-500 nM
[15] = species: Sus scrofa; experiment: Inhibition of porcine GSK3alpha/beta assessed as residual activity at 10 uM in presence of ATP by ADP-glo luminescent assay relative to control
Summary of the method: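 Porcine brain GSK3α/β, native and affinity-purified. Assayed by ADP-Glo luminescence with 10 μM ATP and 0.010 μg/μl GS-1 peptide substrate. Buffer A: 10 mM MgCl2, 1 mM EGTA, 1 mM DTT, 25 mM Tris-HCl pH 7.5, 50 μg/ml heparin. Compound tested at 10 or 1 μM. Result is % of maximal activity versus DMSO control, mean of n = 2.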

[16] = tested on: MIA PaCa-2; experiment: Antiproliferative activity against human MIA PaCa-2 cells assessed as reduction in cell viability incubated for 72 hrs by CellTiter-Blue fluorescence assay; conditions: MIA PaCa-2, 72 h
[17] = biological target: CDK2/Cyclin A2 (Homo sapiens) (UniProt P24941+P20248); experiment: Inhibition of human CDK2/cyclin A assessed as residual activity at 10 uM in presence of ATP by ADP-glo luminescent assay relative to control; format: protein-complex assay; summary of the method: as §1
[18] = tested on: K562; experiment: Cell cycle arrest in human K562 cells assessed as accumulation at G2/M phase at 25 nM after 24 hrs by propidium iodide staining-based flow cytometric analysis (reference value: 12.9 %); format: functional
[19] = tested on: Plasmodium falciparum; experiment: Inhibition of Plasmodium falciparum GSK3 assessed as residual activity at 10 uM in presence of ATP by ADP-glo luminescent assay relative to control
Summary of the method: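 Recombinant P. falciparum GSK3, bacterially expressed, in buffer A (10 mM MgCl2, 1 mM EGTA, 1 mM DTT, 25 mM Tris-HCl pH 7.5, 50 μg/ml heparin). Substrate 0.010 μg/μl GS-1 peptide, 10 μM ATP, ADP-Glo luminescence. Compound at 10 or 1 μM; % residual activity vs DMSO control, mean n = 2.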

[20] = biological target: Glycogen synthase kinase-3 beta (Homo sapiens, UniProt P49841); experiment: ATP competitive inhibition of human GSK3beta at 500 nM in presence of ATP by ADP-glo luminescent assay
Summary of the method: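 HsGSK3β activity by ADP-Glo luminescence with 500 nM inhibitor, or without it, across ATP 3.125 to 100 μM. Residual activity is given as % of a DMSO control, mean (n = 3) ± SD.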

[21] = tested on: K562; experiment: Cell cycle arrest in human K562 cells assessed as accumulation at G0/G1 phase at 50 nM after 24 hrs by propidium iodide staining-based flow cytometric analysis (reference value: 21.4 %); format: functional
[22] = tested on: SK-BR-3; experiment: Antiproliferative activity against human SK-BR-3 cells assessed as reduction in cell viability incubated for 72 hrs by CellTiter-Blue fluorescence assay; conditions: SK-BR-3, 72 h
[23] = tested on: K562; experiment: Cell cycle arrest in human K562 cells assessed as accumulation at G2/M phase at 50 nM after 24 hrs by propidium iodide staining-based flow cytometric analysis (reference value: 12.9 %); format: functional
[24] = tested on: K562; experiment: Cell cycle arrest in human K562 cells assessed as accumulation at S phase at 25 nM after 24 hrs by propidium iodide staining-based flow cytometric analysis (reference value: […]); format: functional
[25] = tested on: K562; experiment: Cell cycle arrest in human K562 cells assessed as increase in accumulation at G2/M phase after 24 hrs by propidium iodide staining-based flow cytometric analysis; format: functional; conditions: dose 25-100 nM
[26] = tested on: K562; experiment: Antiproliferative activity against human K562 cells assessed as reduction in cell viability incubated for 72 hrs by CellTiter-Blue resazurin fluorescence assay; conditions: K562, 72 h
[27] = biological target: T2, CDK9/cyclin T1 (Homo sapiens); experiment: Inhibition of human CDK9/cyclin T assessed as residual activity at 10 uM in presence of ATP by ADP-glo luminescent assay relative to control; format: protein-complex assay; summary of the method: as §1

T1 sequence (Q00535 whole entry): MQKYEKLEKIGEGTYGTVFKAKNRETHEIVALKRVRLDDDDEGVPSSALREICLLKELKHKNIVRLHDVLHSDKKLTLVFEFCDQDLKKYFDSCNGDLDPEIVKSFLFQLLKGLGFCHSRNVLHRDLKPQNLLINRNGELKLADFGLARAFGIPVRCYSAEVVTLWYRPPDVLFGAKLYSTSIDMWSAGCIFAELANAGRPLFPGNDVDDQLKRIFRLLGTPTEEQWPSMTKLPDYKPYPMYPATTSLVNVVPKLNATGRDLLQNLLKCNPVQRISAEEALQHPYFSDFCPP
T1 sequence (Q15078 99-307 partner limits assumed): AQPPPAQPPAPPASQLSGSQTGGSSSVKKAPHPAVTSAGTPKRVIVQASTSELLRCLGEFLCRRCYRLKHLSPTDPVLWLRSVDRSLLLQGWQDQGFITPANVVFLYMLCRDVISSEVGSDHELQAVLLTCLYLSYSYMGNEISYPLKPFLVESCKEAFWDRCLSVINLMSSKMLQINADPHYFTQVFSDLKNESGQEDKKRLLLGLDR
Glycogen synthase kinase-3 alpha, sequence (P49840 whole entry): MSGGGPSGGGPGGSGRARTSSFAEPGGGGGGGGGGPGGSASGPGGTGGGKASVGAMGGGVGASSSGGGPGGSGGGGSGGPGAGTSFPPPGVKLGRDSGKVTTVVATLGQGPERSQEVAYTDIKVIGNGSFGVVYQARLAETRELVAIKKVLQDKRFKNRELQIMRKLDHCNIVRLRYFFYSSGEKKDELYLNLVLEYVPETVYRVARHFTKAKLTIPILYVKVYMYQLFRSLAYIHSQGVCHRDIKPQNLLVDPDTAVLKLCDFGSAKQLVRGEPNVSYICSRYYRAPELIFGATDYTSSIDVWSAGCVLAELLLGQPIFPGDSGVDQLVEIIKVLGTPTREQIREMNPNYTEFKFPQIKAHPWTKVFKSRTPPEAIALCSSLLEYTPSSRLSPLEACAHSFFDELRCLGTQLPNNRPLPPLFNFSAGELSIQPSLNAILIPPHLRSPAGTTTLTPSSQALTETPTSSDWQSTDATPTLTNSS
Cyclin-dependent kinase 5/CDK5 activator 1, sequence (Q00535 whole entry): as the sequence (Q00535 whole entry) above
Cyclin-dependent kinase 5/CDK5 activator 1, sequence (Q15078 whole entry, further chain): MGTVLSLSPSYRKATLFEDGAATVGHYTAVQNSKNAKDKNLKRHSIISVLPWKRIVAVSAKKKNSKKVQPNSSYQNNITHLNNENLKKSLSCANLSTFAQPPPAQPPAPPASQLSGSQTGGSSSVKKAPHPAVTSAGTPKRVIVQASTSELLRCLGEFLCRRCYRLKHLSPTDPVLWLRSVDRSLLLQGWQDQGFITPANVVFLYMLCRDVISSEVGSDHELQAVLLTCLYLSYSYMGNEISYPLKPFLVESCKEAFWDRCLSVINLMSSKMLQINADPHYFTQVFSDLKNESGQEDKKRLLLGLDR
Glycogen synthase kinase-3 beta, sequence (P49841 whole entry, looked up): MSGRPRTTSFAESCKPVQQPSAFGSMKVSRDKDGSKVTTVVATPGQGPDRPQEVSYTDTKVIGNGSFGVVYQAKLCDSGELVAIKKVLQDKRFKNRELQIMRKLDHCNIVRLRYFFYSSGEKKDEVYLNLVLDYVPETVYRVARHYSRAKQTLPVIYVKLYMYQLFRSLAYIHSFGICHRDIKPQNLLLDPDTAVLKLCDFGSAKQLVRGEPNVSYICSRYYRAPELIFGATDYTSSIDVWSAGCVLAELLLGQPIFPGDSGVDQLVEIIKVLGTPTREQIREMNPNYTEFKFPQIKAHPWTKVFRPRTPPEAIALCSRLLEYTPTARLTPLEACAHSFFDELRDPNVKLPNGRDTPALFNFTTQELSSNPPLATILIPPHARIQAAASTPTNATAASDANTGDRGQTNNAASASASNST

## CN1CC=C(c2c(O)cc(O)c3c(=O)cc(-c4ccc(Sc5nc6ccccc6n5C)cc4Cl)oc23)CC1
[1]
  Activity: 24%
[2]
  IC50: 94 nM
[3]
  Activity: 62%
[4]
  IC50: 70 nM
[5]
  IC50: 1090 nM
[6]
  Activity: 49.4%
[7]
  Activity: 68%
[8]
  Activity: 1%
[9]
  Activity: 34.8%
[10]
  Activity: 21%
[11]
  Activity: 90%
[12]
  Activity: 40%
[13]
  Activity: 30.9%
[14]
  Activity: Dose-dependent effect
[15]
  Activity: 10%
[16]
  IC50: 52.9 nM
[17]
  Activity: 30%
[18]
  Activity: 10.7%
[19]
  Activity: 46%
[20]
  inhibition: Active
[21]
  Activity: 27.8%
[22]
  IC50: 53.7 nM
[23]
  Activity: 22.7%
[24]
  Activity: 68.6%
[25]
  Activity: Dose-dependent effect
[26]
  IC50: 50.8 nM
[27]
  Activity: -2%
